{
  "source": "paper PMC3726261",
  "about": "(Cancer, 2012)",
  "key": {"adiponectin": {"system": "adiponectin", "test": "Plasma adiponectin", "format": "in vivo, human", "summary_of_the_method": "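Blood was drawn at baseline (before cycle 1) and every 3 weeks thereafter from patients with advanced solid malignancies given oral drug twice daily at 0.10–1.15 mg in 21-day cycles. Plasma adiponectin was quantified by solid-phase quantitative sandwich enzyme immunoassay. A population pharmacokinetic/adiponectin model using data from every patient defined the dose–response relation and predicted the increase relative to pretreatment.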"}, "[1]": {"system": "metastatic or advanced solid malignancy", "test": "Tumor response", "format": "in vivo, human"}, "PPAR response element": {"system": "PPAR response element", "conditions": "cited from earlier work"}, "[2]": {"conditions": "in vivo; cited from earlier work"}, "[3]": {"system": "human colorectal tumor xeno-grafts", "conditions": "human colorectal tumor xeno-grafts in nude rodents; cited from earlier work"}, "[4]": {"test": "Pharmacokinetics: plasma R-150033 by LC-MS/MS after oral efatutazone", "format": "in vivo, human", "summary_of_the_method": "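Adults with advanced solid malignancies took oral doses twice daily in 21-day cycles, in cohorts of 3 to 6 at 0.10–1.15 mg. Plasma was sampled at baseline and 0.5, 1, 2, 3, 4, 6 and 8–10 h after the first dose on day 1 of cycles 1 and 2. Active metabolite R-150033 was measured by validated LC-MS/MS. AUC, Cmax and Tmax were derived; accumulation was AUC0-tau/AUC0–12, and steady state was judged from trough levels.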"}, "[5]": {"system": "human pancreatic and anaplastic thyroid tumor-cell cultures", "conditions": "cited from earlier work"}, "cancer cell growth": {"system": "cancer cell growth", "conditions": "inhibition of cancer cell growth; cited from earlier work"}, "[6]": {"conditions": "Patient 0020, Myxoid liposarcoma, 0.75 mg"}, "[7]": {"conditions": "PPAR response element activation"}},
  "data": [
    {"smiles": "Cc1cc(Oc2ccc3nc(COc4ccc(CC5SC(=O)NC5=O)cc4)n(C)c3c2)cc(C)c1N", "note": "(stereo not shown) [Efatutazone]", "values": [
      {"measurement": "Change in adiponectin levels", "setting": "adiponectin; after 4 weeks of treatment at all dose levels", "result": "increased"},
      {"measurement": "Predicted increase in adiponectin expression levels relative to pretreatment", "setting": "adiponectin; at optimal dose, population-based pharmacokinetic/adiponectin modeling", "result": "> 90", "unit": "%"},
      {"measurement": "No. of patients with stable disease or partial response", "setting": "[1]; 0.10 mg cohort (n = 6)", "result": 3},
      {"measurement": "Treatment duration in patients with SD/PR, Maximum", "setting": "[1]; 0.10 mg cohort (n = 6)", "result": 294, "unit": "days"},
      {"measurement": "Treatment duration in patients with SD/PR, Median", "setting": "[1]; 0.10 mg cohort (n = 6)", "result": 67.0, "unit": "days"},
      {"measurement": "Treatment duration in patients with SD/PR, Minimum", "setting": "[1]; 0.10 mg cohort (n = 6)", "result": 66, "unit": "days"},
      {"measurement": "No. of patients with stable disease or partial response", "setting": "[1]; 0.15 mg cohort (n = 3)", "result": 2},
      {"measurement": "Treatment duration in patients with SD/PR, Maximum", "setting": "[1]; 0.15 mg cohort (n = 3)", "result": 178, "unit": "days"},
      {"measurement": "Treatment duration in patients with SD/PR, Median", "setting": "[1]; 0.15 mg cohort (n = 3)", "result": 176.0, "unit": "days"},
      {"measurement": "Treatment duration in patients with SD/PR, Minimum", "setting": "[1]; 0.15 mg cohort (n = 3)", "result": 173, "unit": "days"},
      {"measurement": "No. of patients with stable disease or partial response", "setting": "[1]; 0.25 mg cohort (n = 4)", "result": 0},
      {"measurement": "No. of patients with stable disease or partial response", "setting": "[1]; 0.35 mg cohort (n = 3)", "result": 1},
      {"measurement": "Treatment duration in patients with SD/PR, Maximum", "setting": "[1]; 0.35 mg cohort (n = 3)", "result": 84, "unit": "days"},
      {"measurement": "Treatment duration in patients with SD/PR, Median", "setting": "[1]; 0.35 mg cohort (n = 3)", "result": 84.0, "unit": "days"},
      {"measurement": "Treatment duration in patients with SD/PR, Minimum", "setting": "[1]; 0.35 mg cohort (n = 3)", "result": 84, "unit": "days"},
      {"measurement": "No. of patients with stable disease or partial response", "setting": "[1]; 0.50 mg cohort (n = 6)", "result": 3},
      {"measurement": "Treatment duration in patients with SD/PR, Maximum", "setting": "[1]; 0.50 mg cohort (n = 6)", "result": 336, "unit": "days"},
      {"measurement": "Treatment duration in patients with SD/PR, Median", "setting": "[1]; 0.50 mg cohort (n = 6)", "result": 126.0, "unit": "days"},
      {"measurement": "Treatment duration in patients with SD/PR, Minimum", "setting": "[1]; 0.50 mg cohort (n = 6)", "result": 74, "unit": "days"},
      {"measurement": "No. of patients with stable disease or partial response", "setting": "[1]; 0.75 mg cohort (n = 3)", "result": 1},
      {"measurement": "Treatment duration in patients with SD/PR, Maximum", "setting": "[1]; 0.75 mg cohort (n = 3)", "result": 690, "unit": "days"},
      {"measurement": "Treatment duration in patients with SD/PR, Median", "setting": "[1]; 0.75 mg cohort (n = 3)", "result": 690.0, "unit": "days"},
      {"measurement": "Treatment duration in patients with SD/PR, Minimum", "setting": "[1]; 0.75 mg cohort (n = 3)", "result": 690, "unit": "days"},
      {"measurement": "No. of patients with stable disease or partial response", "setting": "[1]; 1.15 mg cohort (n = 3)", "result": 1},
      {"measurement": "Treatment duration in patients with SD/PR, Maximum", "setting": "[1]; 1.15 mg cohort (n = 3)", "result": 84, "unit": "days"},
      {"measurement": "Treatment duration in patients with SD/PR, Median", "setting": "[1]; 1.15 mg cohort (n = 3)", "result": 84.0, "unit": "days"},
      {"measurement": "Treatment duration in patients with SD/PR, Minimum", "setting": "[1]; 1.15 mg cohort (n = 3)", "result": 84, "unit": "days"},
      {"measurement": "Patients with stable disease lasting ≥60 days", "setting": "[1]; 10 of 27 evaluable patients", "result": 37, "unit": "%"},
      {"measurement": "Number of sustained partial responses", "setting": "[1]; 27 evaluable patients", "result": 1},
      {"measurement": "No. of patients with stable disease or partial response", "setting": "[1]; Overall (N = 27)", "result": 11},
      {"measurement": "Treatment duration in patients with SD/PR, Maximum", "setting": "[1]; Overall (N = 27)", "result": 690, "unit": "days"},
      {"measurement": "Treatment duration in patients with SD/PR, Median", "setting": "[1]; Overall (N = 27)", "result": 126.0, "unit": "days"},
      {"measurement": "Treatment duration in patients with SD/PR, Minimum", "setting": "[1]; Overall (N = 27)", "result": 66, "unit": "days"},
      {"measurement": "Treatment Duration", "setting": "[1]; Patient 0001, Thymoma, 0.10 mg, stable disease", "result": 67, "unit": "days"},
      {"measurement": "Treatment Duration", "setting": "[1]; Patient 0002, Carcinoma of unknown origin, 0.10 mg, stable disease", "result": 66, "unit": "days"},
      {"measurement": "Treatment Duration", "setting": "[1]; Patient 0005, Cancer of the peritoneum, 0.10 mg, stable disease", "result": 294, "unit": "days"},
      {"measurement": "Treatment Duration", "setting": "[1]; Patient 0007, Colorectal carcinoma, 0.15 mg, stable disease", "result": 173, "unit": "days"},
      {"measurement": "Treatment Duration", "setting": "[1]; Patient 0015, Carcinoma of unknown origin, 0.35 mg, stable disease", "result": 84, "unit": "days"},
      {"measurement": "Treatment Duration", "setting": "[1]; Patient 0017, Colorectal carcinoma, 0.50 mg, stable disease", "result": 126, "unit": "days"},
      {"measurement": "Treatment Duration", "setting": "[1]; Patient 0018, Colorectal carcinoma, 0.50 mg, stable disease", "result": 74, "unit": "days"},
      {"measurement": "Time on therapy of patient with sustained partial response", "setting": "[1]; Patient 20, metastatic myxoid liposarcoma", "result": 690, "unit": "days"},
      {"measurement": "Nadir reduction in tumor size", "setting": "[1]; Patient 20, metastatic myxoid liposarcoma, June 2009", "result": "approximately 49%"},
      {"measurement": "Best response (RECIST)", "setting": "[1]; [6]", "result": "partial response"},
      {"measurement": "Treatment Duration", "setting": "[1]; [6]", "result": 690, "unit": "days"},
      {"measurement": "Fluorodeoxyglucose uptake (PET/CT)", "setting": "[1]; Patient 20, November 2008", "result": "no fluorodeoxyglucose uptake in the remaining tumors"},
      {"measurement": "Treatment Duration", "setting": "[1]; Patient 0022, Cancer of the appendix, 1.15 mg, stable disease", "result": 84, "unit": "days"},
      {"measurement": "Treatment Duration", "setting": "[1]; Patient 0024, Carcinoma of unknown origin, 0.50 mg, stable disease", "result": 336, "unit": "days"},
      {"measurement": "Treatment Duration", "setting": "[1]; Patient 2001, Leiomyosarcoma, 0.15 mg, stable disease", "result": 178, "unit": "days"},
      {"measurement": "Median overall survival", "setting": "[1]; in vivo", "result": 283, "unit": "days"},
      {"measurement": "Median time to disease progression", "setting": "[1]; in vivo", "result": 51, "unit": "days"},
      {"measurement": "Median treatment duration for patients with SD or PR", "setting": "[1]; in vivo", "result": 126, "unit": "days"},
      {"measurement": "Potency relative to rosiglitazone", "setting": "PPAR response element; [7]", "result": "at least 50 ×"},
      {"measurement": "Potency relative to troglitazone", "setting": "PPAR response element; [7]", "result": "≥ 500", "unit": "×"},
      {"measurement": "PPAR subtype selectivity of transcription activation", "setting": "PPAR response element; background statement, no reference given", "result": "selectively activates PPARγ-mediated transcription with little effect on other PPAR subtypes"},
      {"measurement": "Tolerability of single dose", "setting": "[2]", "result": "well tolerated"},
      {"measurement": "Growth of tumor xenografts", "setting": "[3]", "result": "inhibits"},
      {"measurement": "Dose proportionality of exposure (AUC and Cmax)", "setting": "[4]; 0.10 to 1.15 mg twice daily, single and multiple doses", "result": "approximately dose proportional"},
      {"measurement": "Time to steady-state levels", "setting": "[4]; based on trough plasma concentrations, twice daily", "result": "by week 1 of cycle 2"},
      {"measurement": "Proliferation of tumor-cell cultures", "setting": "[5]", "result": "inhibits proliferation"},
      {"measurement": "Potency relative to rosiglitazone", "setting": "cancer cell growth", "result": "at least 50 ×"},
      {"measurement": "Potency relative to troglitazone", "setting": "cancer cell growth", "result": "≥ 500", "unit": "×"}
    ]}
  ]
}
